Bioassay records (PubChem BioAssay)
Most compounds without a hit are left out; they make up all but 4.6% or so of the library.
OX1R antag-1 – blocks the human orexin 1 receptor; O43613; 330,000 compounds, 1.8% hits; OX1R-expressing cells, FRET antagonist read-out; AID 485270; inhibition, % at 6.6 µM; in the data active = inhibition mostly above about 38%, no sharp cut-off; inactive = mostly below about 40%;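 note: 0% = agonist challenge alone and 100% = reference antagonist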
GPR7 antagonist – human neuropeptides B/W receptor 1 antagonism | P48145 | GPR7-expressing cells, fluorescence antagonist assay | inhibition, % at 4.4 µM | 290,000 compounds, 1.1% hits; in the data active = inhibition above about 16%, passing the limit was not always enough;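 note: cells stimulated with the agonist NPW; 0% = agonist with vehicle and 100% = vehicle without agonist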
Target sequence (P48145 whole entry, looked up): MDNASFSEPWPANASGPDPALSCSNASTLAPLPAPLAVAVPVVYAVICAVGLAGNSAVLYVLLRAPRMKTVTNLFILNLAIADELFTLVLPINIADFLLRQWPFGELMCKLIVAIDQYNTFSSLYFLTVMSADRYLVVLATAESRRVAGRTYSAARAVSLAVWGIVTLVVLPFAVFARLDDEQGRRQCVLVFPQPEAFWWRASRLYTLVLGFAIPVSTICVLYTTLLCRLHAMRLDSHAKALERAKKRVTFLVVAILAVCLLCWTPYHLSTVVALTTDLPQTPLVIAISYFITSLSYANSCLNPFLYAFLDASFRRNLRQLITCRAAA
CHO parental Ca – signal in parental CHO cells, OX1R antagonist counter-screen; parental CHO-K1, ATP-induced calcium, Fluo-8 fluorescence; inhibition, % at 5.6 µM; 330,000 compounds, 0.63% hits; AID 463079;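 active = inhibition above that plate's mean sample inhibition plus 3 SD, cut at about 26% in these data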;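 note: 0% = ATP-challenged DMSO wells and 100% = DMSO wells without ATP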
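Test system: untransfected parental CHO cell line. Compound: one dose, 5.6 µM nominal. Detection: intracellular calcium via Fluo-8 no-wash fluorescent dye. Measure: % inhibition. Benchmarks: ATP-challenged DMSO wells low, unchallenged DMSO wells high.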
TAAR1 antagonist – human TAAR1 antagonism | Q96RJ0 | CHO RD-HGA16 TAAR1, Fluo-8 calcium fluorescence, antagonist | inhibition, % at 3 µM | 360,000 compounds, 1.5% hits;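 active = inhibition above a per-plate cutoff, the mean inhibition of test compounds on that plate plus 3 SD, cut at about 49% in these data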;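 note: 0% = DMSO plus EC80 beta-PEA response and 100% = DMSO alone without agonist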
Target sequence (Q96RJ0 whole entry, looked up): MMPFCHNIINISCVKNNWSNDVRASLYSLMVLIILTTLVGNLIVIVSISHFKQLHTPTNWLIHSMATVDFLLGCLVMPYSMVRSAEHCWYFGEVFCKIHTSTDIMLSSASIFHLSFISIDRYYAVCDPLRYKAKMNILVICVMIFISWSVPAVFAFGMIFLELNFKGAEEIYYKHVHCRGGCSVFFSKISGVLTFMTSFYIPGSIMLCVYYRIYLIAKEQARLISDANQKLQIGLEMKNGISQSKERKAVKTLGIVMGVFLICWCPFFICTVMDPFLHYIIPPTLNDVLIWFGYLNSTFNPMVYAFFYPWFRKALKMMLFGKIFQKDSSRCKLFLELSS
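Test system: RD-HGA16 CHO cells with stable hTAAR1 and Gα16 / Probe or stimulus: EC80 β-phenethylamine stimulus / Times: seeding 17-24 h prior, 75-min 37 °C, 30-min RT dye loading / Detection: Fluo-8 calcium-sensitive fluorescence / Read-out basis: % inhibition scaled between DMSO and EC80 PEA controls / Repeats: singlicate, one well per test compound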
OX1R antag-2 – blocks the human orexin 1 receptor; inhibition, % at 5 µM; 330,000 compounds, 0.43% hits; CHO/OX1R cells, Fluo-8 calcium fluorescence, orexin A; O43613;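 active = inhibition above its plate's threshold, mean inhibition of all tested compounds on the plate plus 3 SD, cut at about 37% in these data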;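 note: 0% = orexin A challenge wells and 100% = SB-334867-A antagonist wells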
TAAR1 ag – agonists of human TAAR1 | Q96RJ0 | 360,000 compounds, 0.99% hits | CHO RD-HGA16 TAAR1, Fluo-8 calcium fluorescence; vehicle wells 0%, saturating PEA agonist 100% | activation, % at 3 µM;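 active = activation above the mean activation of all test compounds in the run plus 3 SD, cut at about 38% in these data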
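Benchmarks: low control DMSO, high control PEA (EC100); System: CHO RD-HGA16 cells carrying human TAAR1 plus Gα16; Detection: Fluo-8 fluorescence, 5 s baseline then 140 s kinetic read; Schedule: 17-24 h plating, Fluo-8 75 min 37 °C, 30 min RT; Read-out basis: % activation from peak over basal fluorescence ratio, DMSO-to-PEA scaled.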
Numbers without * were called inactive; · = not tested or not shown.

SMILES	OX1R antag-1	GPR7 antagonist	CHO parental Ca	TAAR1 antagonist	OX1R antag-2	TAAR1 ag
Cc1ccc(Cc2nnc(SCC(=O)Nc3ccccc3Cl)[nH]c2=O)cc1	25	·	1	-10	-4	1
CCc1nnc(NC(=O)c2ccc(Cl)c(S(=O)(=O)N3CCc4ccccc43)c2)s1	60	10	13	20	-1	13
Cc1nc(Nc2ccccc2)sc1-c1ccccc1	35	-15	-14	-8	-25	-1
O=[N+]([O-])c1cc2no[n+]([O-])c2cc1N1CCCCC1	·	·	·	-6	·	2
CSc1nnc(-c2ccc([N+](=O)[O-])cc2)o1	62*	-6	-9	10	-3	2
COCCNC(=O)C(c1ccc(F)cc1)N(Cc1ccco1)C(=O)CCC(=O)Nc1nccs1 (stereo not drawn)	60*	-12	-13	4	26	0
COc1ccc(C(=O)N2CCc3ccccc32)cc1	17	17*	-4	-38	-27	2
COc1ccc(N2CCN(C(=O)c3ccc(CNc4c(N5CCOCC5)c(=O)c4=O)cc3)CC2)cc1	6	-3	-2	12	-14	0
C[C@H]1[C@H](NC(=O)C(=NOC(C)(C)C(=O)O)c2csc(N)n2)C(=O)N1S(=O)(=O)O	22	·	-4	-20	-6	0
O=C(Nc1ccc(S(=O)(=O)N2CCCC2)cc1)c1ccc([N+](=O)[O-])cc1	11	0	5	3	2	11
O=C(CSCc1ccccc1Br)N/N=C/c1ccc2c(c1)OCO2	59	8	3	28	18	7
O=C(O)CCc1ccc(-c2ccccc2)n1NC(=O)c1sc2ccccc2c1Cl	41*	-1	-3	1	-15	3
CC1CCCC(NC(=O)COC(=O)c2ccc([N+](=O)[O-])s2)C1C (stereo not drawn)	44*	·	2	-7	12	4
C=CCN1C(=Nc2cccnc2)SCC1(O)c1ccc(C)cc1 (stereo not drawn)	29	24	37*	·	19	·
CC[C@H]1c2[nH]c3ccccc3c2C[C@@H]2C(=O)N(c3ccc(F)cc3)C(=O)N21	4	·	-24	18	-29	4
c1ccc(-c2nnc(-c3ccccc3)nn2)cc1	1	-20	-3	-7	-2	0
O=C(CCc1nnc(CCC2CCCCC2)o1)NCCc1cccnc1	12	-8	-11	-13	-5	14
O=C(NCCc1ccccc1)c1noc2c1CCc1ccccc1-2	29	-7	-18	67*	-24	31
Cc1cccc2cc(CN(CC3CCCO3)S(=O)(=O)c3ccccc3)c(=O)[nH]c12 (stereo not drawn)	7	-7	-26	49*	-16	10
CC(C)(C)c1ccc(-n2ncc3c2CCCC3NC(=O)C2(C(N)=O)CC2)cc1 (stereo not drawn)	7	16	43*	20	22	4
CC(=O)n1cc([C@H]2C=C(C(=O)Nc3ccccc3)O[C@@H](OCc3ccc(CO)cc3)C2)c2ccccc21	13	1	-1	·	-3	·
COc1ccc(C(=O)CSc2cc(C)[nH]c(=O)n2)cc1	28	-13	-11	-4	-23	1
CCOC(=O)c1c(C)[nH]c(C(=O)COC(=O)c2cccnc2Cl)c1C	9	·	-11	10	-11	10
O=c1/c(=C/c2ccc(O)cc2)sc2n1CCCN=2	47	14	9	-9	-2	0
C/C(=N\NC(=S)NC1CCCCC1)c1ccc(OC(F)F)cc1OC(F)F	37	-9	41*	23	28	0
SMILES	OX1R antag-1	GPR7 antagonist	CHO parental Ca	TAAR1 antagonist	OX1R antag-2	TAAR1 ag
N#Cc1nc(-c2ccc(Cl)cc2)oc1NCc1ccco1	28	0	44*	12	10	1
COc1ccc(NC(=O)NCCc2cccc(Cl)c2)cc1OC	7	-13	-2	22	-8	0
Cc1cccc(Nc2ncnc3nc[nH]c23)c1	4	19*	-1	9	-12	0
O=C(COC(=O)c1ccccc1)Nc1ncc([N+](=O)[O-])s1	37*	·	-1	9	21	5
CN1OC[C@@H]2CN(C(=O)CCc3ccccc3)[C@H](c3cccc(Oc4ccccc4)c3)C[C@@H]21	·	·	·	0	·	-2
CC(=O)Oc1ccc(NC(=O)Cc2ccccc2)cc1	3	5	4	2	-20	1
CCCNC(=O)C1CCC(CNS(=O)(=O)c2cccc3nsnc23)CC1 (stereo not drawn)	34	-17	0	-7	8	6
Cc1ccc(NC(=S)NCCN(C2CCCCC2)C2CCCC2)cc1	6	31*	-19	-15	-34	10
O=c1[nH]c(=O)n(Cc2ccc(Oc3ccccc3)cc2)cc1Br	15	19	-3	16	-6	9
Cc1noc(C)c1COC(=O)c1cnc(Cl)c(Cl)c1	10	4	1	-27	-24	1
COc1cc(/C=C2\C(=O)N(CCC#N)N=C2C)ccc1OCC(=O)Nc1ccccc1	7	6	7	54*	10	13
CCOc1ccc(Nc2ccc3nonc3c2[N+](=O)[O-])cc1	45*	14	0	6	-35	-4
O=C(Nc1cccc2ncccc12)c1ccc([N+](=O)[O-])o1	70*	0	4	-12	0	1
O=c1c2ccccc2nc2c3ccccc3c(NCCO)nn12	50*	-12	-9	24	-19	2
CC(C)CN1CCNC(=O)C1CC(=O)NCCCN1CCCc2ccccc21 (stereo not drawn)	17	-5	6	8	-31	2
Cc1cc(C)n2nc(Nc3ccccc3)cc2n1	49*	-3	-20	-10	-2	0
N#Cc1ccccc1COC(=O)CCN=C1NS(=O)(=O)c2ccccc21	2	·	-4	5	-6	5
Cc1c(C(=O)Nc2ccc3c(c2)OCCO3)sc2nc(-c3ccccc3)cn12	66*	7	46*	64*	68*	10
CC[n+]1c(/C=C/c2ccc(OC(C)=O)c(OC)c2)ccc2ccccc21	·	-15	·	-2	·	0
Cc1nc2cc(-c3ccccc3)nn2c(C)c1CCC(=O)NC(C)c1ccc2c(c1)OCCO2 (stereo not drawn)	52*	-1	-20	-4	-5	-1
